# An excerpt weighted towards active compounds, which were near 3.3% of everything screened.
# GAA850 FXN act: increases GAA850 frataxin promoter reporter activity; HEK293 lucGAA850 FXN promoter luciferase reporter, 24 h; percent of 10 µM SAHA response; activation, % at 6 µM; actives 0.56% (n = 360,000);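 active = activation above the average of all compounds screened plus 3 SD, cutoff fixed separately per campaign, cut at about 7.5% in these data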;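 also: 0% = DMSO wells and 100% = 10 µM SAHA wells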
# ABCB6 inh 2: human ABCB6 transporter inhibition; Q9NP58; K562-ABCB6 porphyrin accumulation, flow cytometry, 1 h; stronger effect = lower value; fluorescence ratio to DMSO, % at 10 µM; actives 0.19% (n = 360,000); AID 602162;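 active = fluorescence ratio to DMSO below 75%, the collection mean minus 3 SD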;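 also: signal is porphyrin accumulated inside mitochondria; 100% equals median channel fluorescence of DMSO control wells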
# Target sequence (Q9NP58 whole entry, looked up): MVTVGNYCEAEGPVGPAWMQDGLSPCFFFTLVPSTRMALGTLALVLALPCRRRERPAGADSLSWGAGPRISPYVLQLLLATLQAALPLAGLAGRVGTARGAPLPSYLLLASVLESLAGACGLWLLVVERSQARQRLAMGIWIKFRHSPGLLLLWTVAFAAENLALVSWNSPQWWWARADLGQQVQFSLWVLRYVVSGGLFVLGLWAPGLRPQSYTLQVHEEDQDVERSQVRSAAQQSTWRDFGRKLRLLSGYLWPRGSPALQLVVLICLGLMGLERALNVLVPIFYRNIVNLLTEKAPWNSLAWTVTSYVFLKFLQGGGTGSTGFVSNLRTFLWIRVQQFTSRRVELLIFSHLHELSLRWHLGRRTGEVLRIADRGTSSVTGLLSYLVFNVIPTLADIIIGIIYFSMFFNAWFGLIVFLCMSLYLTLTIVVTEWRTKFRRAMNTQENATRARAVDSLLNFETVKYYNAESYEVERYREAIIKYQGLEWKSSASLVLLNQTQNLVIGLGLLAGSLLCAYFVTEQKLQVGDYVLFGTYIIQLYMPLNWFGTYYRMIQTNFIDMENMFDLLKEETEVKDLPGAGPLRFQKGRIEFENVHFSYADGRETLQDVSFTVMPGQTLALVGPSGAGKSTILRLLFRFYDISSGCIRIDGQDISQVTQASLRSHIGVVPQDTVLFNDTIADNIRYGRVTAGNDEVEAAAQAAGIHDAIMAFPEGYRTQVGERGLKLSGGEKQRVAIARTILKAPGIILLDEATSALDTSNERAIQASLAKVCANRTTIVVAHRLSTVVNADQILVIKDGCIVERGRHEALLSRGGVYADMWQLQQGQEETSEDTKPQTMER
# STAT3 act: STAT3 signaling activation. U3A cells, IL-6 STAT3-luciferase reporter, luminescence; 100% = signal with IL-6 EC80 alone. activation (% of control), % at 5.6 µM. actives 0.91% (n = 190,000). AID 871;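 active = activation above the screen-wide mean of compound activation plus 3 SD, cut at about 130% in these data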;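 also: 0% = background luminescence of wells with medium and substrate only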
#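 Test system: Human STAT1-deficient U3A cells with stable STAT3-luciferase reporter | Also added: Interleukin-6, 33 ng/mL | Timing: Compound pre-incubation 1 h before IL-6, then 6 h stimulation at 37 °C | Technique: Luciferase reporter luminescence | Read-out: Percent of IL-6-only median luminescence | Benchmarks: IL-6-only wells as 100% reference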
# AHR activator: activators of human aryl hydrocarbon receptor; P35869; AHR-responsive luciferase reporter cells, luminescence; activation, % at 5 µM; actives 2.5% (n = 320,000); AID 2796; in the data active = activation above about 47%;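 also: 0% = vehicle wells and 100% = reference agonist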
# GAA30 counter: activates GAA30 frataxin promoter, counter-screen for GAA850 activators; HEK293 lucGAA30 FXN promoter luciferase, 24 h; DMSO = 0%, 5 µM ipriflavone = 100%; shares compounds with GAA850 FXN act; actives 66% (n = 1,900); activation, % at 6 µM; AID 588350;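 active = mean activation above the mean of solvent-only control wells plus 3 SD, cut at about 22% in these data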;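 also: counterscreen of GAA850 promoter hits where activity marks nonselective or luminescence artifacts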
# GAA850 confirm: confirmation of GAA850 frataxin (FXN) promoter activators. actives 86% (n = 1,900). activation, % at 6 µM. shares compounds with GAA850 FXN act. HEK293 lucGAA850 FXN promoter luciferase reporter, 24 h; 100% = activation by SAHA;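 active = mean activation above a set limit taken from the primary screen, cut at about 8% in these data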;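 also: 0% = DMSO wells and 100% = 10 µM SAHA wells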
# * = called active by the depositor; · = not tested or not shown.
SMILES,GAA850 FXN act,ABCB6 inh 2,STAT3 act,AHR activator,GAA30 counter,GAA850 confirm
Cc1ccc(OCCn2cnc3c(N)ncnc32)cc1,8.0*,92,81,-1,-8,9.8*
Cc1ccc(C(=O)NCc2ccc3c(c2)OCO3)cc1C,8.7*,96,·,13,57*,22*
COc1ccc2sc(-c3ccc(N(C)C)cc3)c(C#CC(C)(C)O)c2c1,6,100,·,28,·,·
Cc1ccc(-n2c(C)nn(CCOc3ccccc3)c2=O)cc1,9.3*,93,110,11,98*,27*
COc1ccc(NC(=O)C2(C)CCN2Cc2ccc(OC)c3ccccc23)cc1OC (stereo not drawn),7.7*,99,·,·,22*,13*
CCOC(=O)NC(=O)CSc1nc(-c2ccc(C)c(C)c2)cn1-c1ccccc1,7.9*,96,113,18,62*,34*
Cn1ncc2c1ncn1nc(CCc3ccccc3)nc21,9.1*,97,103,4,106*,29*
C/C(=N\O)c1sc(-c2ccccc2)nc1C,8.1*,95,106,·,123*,34*
COc1ccc(CCNC(=O)[C@H](C)NC(=O)[C@@H]2CSC3c4ccccc4C(=O)N32)cc1 (stereo partly drawn),0,101,·,0,·,·
CC1CN(c2ccccc2)c2nc3c(c(=O)[nH]c(=O)n3C)n2C1 (stereo not drawn),0,98,·,1,·,·
N#Cc1ccc(C(=O)Nc2cccc(S(=O)(=O)NC3=NCCC3)c2)cc1,-1,98,·,1,·,·
O=C(Nc1ccc2c(c1)OCO2)Nc1cnccn1,-1,97,90,37,·,·
COc1ccccc1Nc1nc2c(C)cccc2cc1C#N,0,98,86,4,·,·
Cc1sc2nc3c4ccccc4c(NCc4ccco4)nn3c(=O)c2c1C,10*,92,104,-5,105*,30*
CC(O)CNc1ncnc2cc(-c3ccc(F)cc3)sc12 (stereo not drawn),10*,96,·,14,75*,30*
Cc1cccc(N=Nc2ccc(O)c3ncccc23)c1,12*,99,104,70*,-102,-32
O=C(NC(=S)Nc1ccccc1N1CCCCC1)c1ccco1,3,100,100,15,·,·
O=C1c2ccccc2C(=O)N1CCc1csc(-c2cccc(Cl)c2)n1,0,95,82,-7,·,·
CCC(=O)OC1(C(C)=O)CCC2C3CCC4=CC(=O)CCC4(C)C3CCC21C (stereo not drawn),0,101,·,·,·,·
Cc1ccc2nc(/C(C#N)=C\c3ccc(N4CCOCC4)o3)[nH]c2c1,3,173,89,43,·,·
Cn1cc(CN2CCCC(CNC(=O)c3ccc4c(c3)OCO4)C2)c2ccccc21 (stereo not drawn),11*,95,106,13,21,13*
C[C@H]1CNC(=O)c2c(C(=O)NC3CCN(C(=O)OC(C)(C)C)CC3)ncn21,·,94,·,·,·,·
CCOC(=O)C(CC)n1cnc2c(nnn2-c2ccc(F)cc2)c1=O (stereo not drawn),19*,101,·,2,2,4
Cc1ccc2nc(-c3ccccn3)cc(C(=O)N3CCN(c4ncccn4)CC3)c2c1,0,95,103,0,·,·
COc1ccccc1N1CCN(C(=O)C2C3C=CC4(CN(Cc5ccccc5Cl)C(=O)C24)O3)CC1 (stereo not drawn),-2,94,106,-4,·,·
SMILES,GAA850 FXN act,ABCB6 inh 2,STAT3 act,AHR activator,GAA30 counter,GAA850 confirm
NC(=O)c1cc([N+](=O)[O-])ccc1NCCc1ccccc1,6,101,·,·,·,·
N/C(=N\OC(=O)c1ccccc1)c1cccnc1,3,101,92,28,·,·
CCOC(=O)c1ccccc1NC(=O)CSc1nc2ccccc2c(=O)n1CCCN1CCOCC1,-1,94,·,-1,·,·
Nc1cc([N+](=O)[O-])cc2oc(-c3ccccc3)cc12,8.2*,230,·,39,94*,33*
C=CCn1c(SC(C)C(=O)NCc2ccc3c(c2)OCO3)nc2scc(-c3ccccc3)c2c1=O (stereo not drawn),7.8*,105,100,1,12,10*
O=C(CSCC(=O)Nc1cccc2ccccc12)Nc1cccc2ccccc12,14*,98,·,22,23*,5
CCN1C(=O)[C@H]2[C@@H](c3ccc(C)cc3)N3C(=O)N(c4cccc(Cl)c4)C(=O)[C@@]3(CC(C)C)[C@H]2C1=O,17*,94,·,6,26*,12*
